In ChEMBL document CHEMBL1139778, “Synthesis and biological evaluation of cinnamyl compounds as potent antitumor agents” (Bioorg Med Chem Lett, 2007):
The source made the active and inactive calls. No cut-off for these calls is given here.

Experiments:
HCT-116 [1] = assay: Growth inhibition of human HCT116 cells after 24 hrs by ELISA; type: functional; details: HCT-116, 24 h
NCI-H23 = assay: Growth inhibition of human NCI-H23 cells after 24 hrs by ELISA; type: functional; details: NCI-H23, 24 h
SK-OV-3 = assay: Growth inhibition of human SKOV3 cells after 24 hrs by ELISA; type: functional; details: SK-OV-3, 24 h
A549 = assay: Growth inhibition of human A549 cells after 24 hrs by ELISA; type: functional; details: A549, 24 h
[2] = Growth inhibition of human […] cells after 24 hrs by ELISA; type: functional
SW-620 [3] = assay: Antitumor activity against human SW620 cells in nude mouse assessed as tumor volume on day 5 at 50 mg/kg, […]; type: functional; details: route intraperitoneal
SW-620 [4] = assay: Antitumor activity against human SW620 cells in nude mouse assessed as tumor volume on day 7 at 50 mg/kg, […]; type: functional; details: route intraperitoneal
SW-620 [5] = assay: Antitumor activity against human SW620 cells in nude mouse assessed as tumor volume on day 9 at 50 mg/kg, […]; type: functional; details: route intraperitoneal
SW-620 [6] = assay: Antitumor activity against human SW620 cells in nude mouse assessed as tumor volume on day 12 at 50 mg/kg, […]; type: functional; details: route intraperitoneal
SW-620 [7] = assay: Antitumor activity against human SW620 cells in nude mouse assessed as tumor volume on day 14 at 50 mg/kg, ip for 20 days; type: organism-based; set-up: dose 50 mg/kg, route intraperitoneal; details: in vivo
Summary of the method: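 SW620 human colon adenocarcinoma cells (3 × 10⁷ cells/mL) implanted subcutaneously in right flank of nude mice on day 0. Compound in 0.5% Tween 80 given ip at 50 mg/kg per day; vehicle control and doxifluridine 50 mg/kg reference; 8 mice per group. Tumor volume estimated as length × width × height/2; mice sacrificed on day 14.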

HCT-116 [8] = assay: Cell cycle arrest in human HCT116 cells assessed as accumulation at subG1 phase at 20 uM after 24 hrs by flow cytometry; type: functional
Summary of the method: (§1)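 After treatment, cells harvested at 24 h, trypsinized, washed with PBS, fixed overnight in ice-cold 70% EtOH, then treated with RNase A 100 µg/mL at 37 °C for 30 min. Stained with propidium iodide (final 50 µg/mL). DNA content of 20,000 fixed cells read by flow cytometry (FACScalibur); phase distribution from cell cycle modelling.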

HCT-116 [9] = assay: Cell cycle arrest in human HCT116 cells assessed as accumulation at subG1 phase at 30 uM after 24 hrs by flow cytometry; type: functional; summary of the method: as §1
HCT-116 [10] = assay: Cell cycle arrest in human HCT116 cells assessed as accumulation at subG1 phase at 40 uM after 24 hrs by flow cytometry; type: functional; summary of the method: as §1
HCT-116 [11] = assay: Cell cycle arrest in human HCT116 cells assessed as accumulation at G0/G1 phase at 20 uM after 24 hrs by flow cytometry; type: functional; summary of the method: as §1
HCT-116 [12] = assay: Cell cycle arrest in human HCT116 cells assessed as accumulation at G0/G1 phase at 30 uM after 24 hrs by flow cytometry; type: functional; summary of the method: as §1
HCT-116 [13] = assay: Cell cycle arrest in human HCT116 cells assessed as accumulation at G0/G1 phase at 40 uM after 24 hrs by flow cytometry; type: functional; summary of the method: as §1
HCT-116 [14] = assay: Cell cycle arrest in human HCT116 cells assessed as accumulation at S phase at 20 uM after 24 hrs by flow cytometry; type: functional; summary of the method: as §1
HCT-116 [15] = assay: Cell cycle arrest in human HCT116 cells assessed as accumulation at S phase at 30 uM after 24 hrs by flow cytometry; type: functional; summary of the method: as §1
HCT-116 [16] = assay: Cell cycle arrest in human HCT116 cells assessed as accumulation at S phase at 40 uM after 24 hrs by flow cytometry; type: functional; summary of the method: as §1
HCT-116 [17] = assay: Cell cycle arrest in human HCT116 cells assessed as accumulation at G2/M phase at 20 uM after 24 hrs by flow cytometry; type: functional; summary of the method: as §1
HCT-116 [18] = assay: Cell cycle arrest in human HCT116 cells assessed as accumulation at G2/M phase at 30 uM after 24 hrs by flow cytometry; type: functional; summary of the method: as §1
HCT-116 [19] = assay: Cell cycle arrest in human HCT116 cells assessed as accumulation at G2/M phase at 40 uM after 24 hrs by flow cytometry; type: functional; summary of the method: as §1
SW-620 [20] = assay: Cell cycle arrest in human SW620 cells assessed as accumulation at subG1 phase at 20 uM after 24 hrs by flow cytometry; type: functional; summary of the method: as §1
SW-620 [21] = assay: Cell cycle arrest in human SW620 cells assessed as accumulation at subG1 phase at 30 uM after 24 hrs by flow cytometry; type: functional; summary of the method: as §1
SW-620 [22] = assay: Cell cycle arrest in human SW620 cells assessed as accumulation at subG1 phase at 40 uM after 24 hrs by flow cytometry; type: functional; summary of the method: as §1
SW-620 [23] = assay: Cell cycle arrest in human SW620 cells assessed as accumulation at G0/G1 phase at 20 uM after 24 hrs by flow cytometry; type: functional; summary of the method: as §1
SW-620 [24] = assay: Cell cycle arrest in human SW620 cells assessed as accumulation at G0/G1 phase at 30 uM after 24 hrs by flow cytometry; type: functional; summary of the method: as §1
SW-620 [25] = assay: Cell cycle arrest in human SW620 cells assessed as accumulation at G0/G1 phase at 40 uM after 24 hrs by flow cytometry; type: functional; summary of the method: as §1
SW-620 [26] = assay: Cell cycle arrest in human SW620 cells assessed as accumulation at S phase at 20 uM after 24 hrs by flow cytometry; type: functional; summary of the method: as §1
SW-620 [27] = assay: Cell cycle arrest in human SW620 cells assessed as accumulation at S phase at 30 uM after 24 hrs by flow cytometry; type: functional; summary of the method: as §1
SW-620 [28] = assay: Cell cycle arrest in human SW620 cells assessed as accumulation at S phase at 40 uM after 24 hrs by flow cytometry; type: functional; summary of the method: as §1
SW-620 [29] = assay: Cell cycle arrest in human SW620 cells assessed as accumulation at G2/M phase at 20 uM after 24 hrs by flow cytometry; type: functional; summary of the method: as §1
SW-620 [30] = assay: Cell cycle arrest in human SW620 cells assessed as accumulation at G2/M phase at 30 uM after 24 hrs by flow cytometry; type: functional; summary of the method: as §1
SW-620 [31] = assay: Cell cycle arrest in human SW620 cells assessed as accumulation at G2/M phase at 40 uM after 24 hrs by flow cytometry; type: functional; summary of the method: as §1
HCT-116 [32] = assay: Induction of PARP cleavage in human HCT116 cells at 20 uM after 24 hrs; type: functional, cell-based
Summary of the method: (§2)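 HCT116 cells treated for 24 h, lysed in RIPA buffer; 40 µg lysate resolved by 15% SDS–PAGE, blotted to PVDF, blocked in 5% milk/TBS-T. Primary antibodies 2 h at room temperature, HRP goat anti-rabbit secondary, chemiluminescent detection on X-ray film for PARP and caspase-3 cleavage.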

HCT-116 [33] = assay: Induction of caspase 3 cleavage in human HCT116 cells at 20 uM after 24 hrs; type: functional, cell-based; summary of the method: as §2
[34] = tested on: SW620 (human colon adenocarcinoma); assay: Induction of apoptosis in human SW620 cells at 30 uM after 24 hrs

O=C(Cl)/C=C/c1ccccc1OC(=O)c1ccccc1
GI50 (HCT-116 [1]): > 100 µM
GI50 (NCI-H23): > 100 µM
GI50 (SK-OV-3): > 100 µM
GI50 (A549): > 100 µM
GI50 [2]: > 100 µM

C[C@H]1O[C@@H](n2cc(F)c(=O)[nH]c2=O)[C@H](O)[C@@H]1O [DOXIFLURIDINE]
Activity (SW-620 [3]): 3.8 mm3
Activity (SW-620 [4]): 15 mm3
Activity (SW-620 [5]): 41.4 mm3
Activity (SW-620 [6]): 77.9 mm3
Activity (SW-620 [7]): 120.7 mm3

O=C(/C=C/c1ccccc1OC(=O)c1ccccc1)NO
GI50 (HCT-116 [1]): 11.2 µM
GI50 (NCI-H23): 17.5 µM
GI50 (SK-OV-3): 35.3 µM
GI50 (A549): 44.9 µM
GI50 [2]: 20.2 µM

COc1ccccc1/C=C/C(=O)NO
GI50 (HCT-116 [1]): 15.3 µM
GI50 (NCI-H23): 26.9 µM
GI50 (SK-OV-3): 48.8 µM
GI50 (A549): 53.5 µM
GI50 [2]: 16.8 µM

O=C(/C=C/c1ccccc1OC(=O)c1ccccc1)NOC(=O)c1ccccc1
GI50 (HCT-116 [1]): 13.6 µM
GI50 (NCI-H23): 18.2 µM
GI50 (SK-OV-3): 12.9 µM
GI50 (A549): 8.8 µM
GI50 [2]: 3.2 µM

CC(=O)ONC(=O)/C=C/c1ccccc1OC(=O)c1ccccc1
GI50 (HCT-116 [1]): 21.3 µM
GI50 (NCI-H23): 26.3 µM
GI50 (SK-OV-3): 16.8 µM
GI50 (A549): 30.2 µM
GI50 [2]: 18.6 µM

CN1CCN(C(=O)ONC(=O)/C=C/c2ccccc2OC(=O)c2ccccc2)CC1
GI50 (HCT-116 [1]): 40.4 µM
GI50 (NCI-H23): 45.2 µM
GI50 (SK-OV-3): > 100 µM
GI50 (A549): > 100 µM
GI50 [2]: 89.3 µM

CN1CCN(C(=O)/C=C/c2ccccc2OC(=O)c2ccccc2)CC1
GI50 (HCT-116 [1]): > 100 µM
GI50 (NCI-H23): > 100 µM
GI50 (SK-OV-3): > 100 µM
GI50 (A549): > 100 µM
GI50 [2]: > 100 µM

O=C(/C=C/c1ccccc1O)NO
GI50 (HCT-116 [1]): 16.8 µM
GI50 (NCI-H23): 27.8 µM
GI50 (SK-OV-3): 50.4 µM
GI50 (A549): 55.2 µM
GI50 [2]: 49.8 µM

O=C(/C=C/c1ccccc1OC(=O)c1ccccc1)NOC(=O)N1CCOCC1
GI50 (HCT-116 [1]): 12.5 µM
GI50 (NCI-H23): 12.9 µM
GI50 (SK-OV-3): 12.7 µM
GI50 (A549): 25.2 µM
GI50 [2]: 5.8 µM
Activity (HCT-116 [8]): 32.36%
Activity (HCT-116 [9]): 39.14%
Activity (HCT-116 [10]): 36.83%
Activity (HCT-116 [11]): 42.72%
Activity (HCT-116 [12]): 41.4%
Activity (HCT-116 [13]): 31.06%
Activity (HCT-116 [14]): 22.05%
Activity (HCT-116 [15]): 20.39%
Activity (HCT-116 [16]): 26.88%
Activity (HCT-116 [17]): 35.23%
Activity (HCT-116 [18]): 38.22%
Activity (HCT-116 [19]): 42.06%
Activity (SW-620 [20]): 3.03%
Activity (SW-620 [21]): 3.5%
Activity (SW-620 [22]): 12.7%
Activity (SW-620 [23]): 48.88%
Activity (SW-620 [24]): 46.46%
Activity (SW-620 [25]): 33.34%
Activity (SW-620 [26]): 27.79%
Activity (SW-620 [27]): 26.12%
Activity (SW-620 [28]): 26.52%
Activity (SW-620 [29]): 22.33%
Activity (SW-620 [30]): 26.41%
Activity (SW-620 [31]): 40.14%
Activity (HCT-116 [32]): Active
Activity (HCT-116 [33]): Active
Activity (SW-620 [3]): 1.4 mm3
Activity (SW-620 [4]): 4.3 mm3
Activity (SW-620 [5]): 17.3 mm3
Activity (SW-620 [6]): 45 mm3
Activity (SW-620 [7]): 89 mm3
Activity [34]: Active

CO/N=C/C=C/c1ccccc1OC(=O)c1ccccc1
GI50 (HCT-116 [1]): > 100 µM
GI50 (NCI-H23): > 100 µM
GI50 (SK-OV-3): > 100 µM
GI50 (A549): > 100 µM
GI50 [2]: > 100 µM
